ChEMBL document CHEMBL1649154, “Antibiotic susceptibility and characteristics of Neisseria meningitidis isolates from the African meningitis belt, 2000 to 2006: phenotypic and genotypic perspectives” (2009)
Converted amounts (≈) assume the structure as drawn.

Experiments:
Format in all cases: functional
Neisseria meningitidis [1] = assay: Antibacterial activity against Beta-lactamase-negative Neisseria meningitidis by Etest method
Neisseria meningitidis [2] = assay: Antibacterial activity against Beta-lactamase-negative Neisseria meningitidis assessed as percent susceptible isolates by Etest method
In short: (§1)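 Serogroup A reference strain OR173/87 included for quality control. Isolates were classed susceptible, intermediate or resistant using breakpoints drawn from several organizations.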

Neisseria meningitidis [3] = assay: Antibacterial activity against Beta-lactamase-negative Neisseria meningitidis assessed as percent intermediate isolates by Etest method; in short: as §1
Neisseria meningitidis [4] = assay: Antibacterial activity against Beta-lactamase-negative Neisseria meningitidis assessed as percent resistant isolates by Etest method
In short: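 Isolates were classed resistant using breakpoints drawn from several organizations. Serogroup A reference strain OR173/87 was included for quality control.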

For O=C(O)c1cn(C2CC2)c2cc(N3CCNCC3)c(F)cc2c1=O [CIPROFLOXACIN], the MIC50 (Neisseria meningitidis [1]) was 0.004 µg/mL (≈ 0.0121 µM), the MIC90 (Neisseria meningitidis [1]) was 0.004 µg/mL (≈ 0.0121 µM) and the Activity (Neisseria meningitidis [2]) was 100%. For the same molecule, the Activity (Neisseria meningitidis [3]) was 0%.

Molecule CC1(C)S[C@@H]2[C@H](NC(=O)COc3ccccc3)C(=O)N2[C@H]1C(=O)O [PENICILLIN V] has an MIC (Neisseria meningitidis [1]) of 0.016 µg/mL (≈ 0.0457 µM), an MIC50 (Neisseria meningitidis [1]) of 0.19 µg/mL (≈ 0.542 µM) and an MIC90 (Neisseria meningitidis [1]) of 0.38 µg/mL (≈ 1.08 µM). For the same molecule, the Activity (Neisseria meningitidis [2]) was 99%, the Activity (Neisseria meningitidis [3]) was 0% and the Activity (Neisseria meningitidis [4]) was 1%.

CN(C)[C@@H]1C(O)=C(C(N)=O)C(=O)[C@@]2(O)C(O)=C3C(=O)c4c(O)cccc4[C@@](C)(O)[C@H]3C[C@@H]12 [TETRACYCLINE] showed an MIC50 (Neisseria meningitidis [1]) of 2 µg/mL (≈ 4.5 µM), an MIC90 (Neisseria meningitidis [1]) of 4 µg/mL (≈ 9 µM) and an Activity (Neisseria meningitidis [2]) of 48%. For the same molecule, the Activity (Neisseria meningitidis [3]) was 0% and the Activity (Neisseria meningitidis [4]) was 52%.

With CC1(C)S[C@@H]2[C@H](NC(=O)Cc3ccccc3)C(=O)N2[C@H]1C(=O)O [PENICILLIN G] the MIC50 (Neisseria meningitidis [1]) was 0.047 µg/mL (≈ 0.141 µM), the MIC90 (Neisseria meningitidis [1]) was 0.094 µg/mL (≈ 0.281 µM) and the Activity (Neisseria meningitidis [2]) was 98%. The Activity (Neisseria meningitidis [3]) was 2% and the Activity (Neisseria meningitidis [4]) was 0%.

CO/N=C(\C(=O)N[C@@H]1C(=O)N2C(C(=O)O)=C(CSc3nc(=O)c(O)nn3C)CS[C@H]12)c1csc(N)n1 [CEFTRIAXONE] was tested, and the MIC (Neisseria meningitidis [1]) was less than 0.002 µg/mL, the MIC50 (Neisseria meningitidis [1]) was less than 0.002 µg/mL and the MIC90 (Neisseria meningitidis [1]) was less than 0.002 µg/mL. The Activity (Neisseria meningitidis [2]) was 100% and the Activity (Neisseria meningitidis [3]) was 0%.

For CC1(C)S[C@@H]2[C@H](NC(=O)[C@H](N)c3ccccc3)C(=O)N2[C@H]1C(=O)O [AMPICILLIN], the MIC50 (Neisseria meningitidis [1]) was 0.064 µg/mL (≈ 0.183 µM), the MIC90 (Neisseria meningitidis [1]) was 0.094 µg/mL (≈ 0.269 µM) and the Activity (Neisseria meningitidis [2]) was 99%. The Activity (Neisseria meningitidis [3]) was 1% and the Activity (Neisseria meningitidis [4]) was 0%.

Nc1ccc(S(=O)(=O)Nc2ncccn2)cc1 [SULFADIAZINE] showed an MIC50 (Neisseria meningitidis [1]) greater than 256 µg/mL, an MIC90 (Neisseria meningitidis [1]) greater than 256 µg/mL and an Activity (Neisseria meningitidis [2]) of 0%. The Activity (Neisseria meningitidis [3]) was 6% and the Activity (Neisseria meningitidis [4]) was 94%.

In the case of O=C(N[C@H](CO)[C@H](O)c1ccc([N+](=O)[O-])cc1)C(Cl)Cl [CHLORAMPHENICOL], the MIC50 (Neisseria meningitidis [1]) is reported as 0.75 µg/mL (≈ 2.32 µM), the MIC90 (Neisseria meningitidis [1]) is reported as 1 µg/mL (≈ 3.09 µM) and the Activity (Neisseria meningitidis [2]) is reported as 100%. For the same molecule, the Activity (Neisseria meningitidis [3]) was 0%.

CO/N=C(\C(=O)N[C@@H]1C(=O)N2C(C(=O)O)=C(COC(N)=O)CS[C@H]12)c1ccco1 [CEFUROXIME] was tested, and the MIC50 (Neisseria meningitidis [1]) was 0.047 µg/mL (≈ 0.111 µM), the MIC90 (Neisseria meningitidis [1]) was 0.094 µg/mL (≈ 0.221 µM) and the Activity (Neisseria meningitidis [2]) was 99%. The Activity (Neisseria meningitidis [3]) was 1% and the Activity (Neisseria meningitidis [4]) was 0%.

For CO[C@H]1/C=C/O[C@@]2(C)Oc3c(C)c(O)c4c(O)c(c(/C=N/N5CCN(C)CC5)c(O)c4c3C2=O)NC(=O)/C(C)=C\C=C\[C@H](C)[C@H](O)[C@@H](C)[C@@H](O)[C@@H](C)[C@H](OC(C)=O)[C@@H]1C [RIFAMPIN], the MIC50 (Neisseria meningitidis [1]) was 0.064 µg/mL (≈ 0.0778 µM), the MIC90 (Neisseria meningitidis [1]) was 0.125 µg/mL (≈ 0.152 µM) and the Activity (Neisseria meningitidis [2]) was 99%. It also gave an Activity (Neisseria meningitidis [3]) of 1% and an Activity (Neisseria meningitidis [4]) of 0%.

CC[C@H]1OC(=O)[C@H](C)[C@@H](O[C@H]2C[C@@](C)(OC)[C@@H](O)[C@H](C)O2)[C@H](C)[C@@H](O[C@@H]2O[C@H](C)C[C@H](N(C)C)[C@H]2O)[C@](C)(O)C[C@@H](C)C(=O)[C@H](C)[C@@H](O)[C@]1(C)O [ERYTHROMYCIN] was tested, and the MIC (Neisseria meningitidis [1]) was 0.032 µg/mL (≈ 0.0436 µM), the MIC50 (Neisseria meningitidis [1]) was 0.75 µg/mL (≈ 1.02 µM) and the MIC90 (Neisseria meningitidis [1]) was 1 µg/mL (≈ 1.36 µM). For the same molecule, the Activity (Neisseria meningitidis [2]) was 26%, the Activity (Neisseria meningitidis [3]) was 0% and the Activity (Neisseria meningitidis [4]) was 74%.
